# Sampled rows, rich in hits. Any-hit rate of the full collection: about 3%.
# DDE Tn6 FP inh – inhibitors of Tn6 peptide binding to human fibrin DD(E). P02675. Fibrin DD(E) TRITC-Tn6 fluorescence polarization displacement. inhibition, % at 8.3 µM. actives 0.21% (n = 370,000);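 active = inhibition above a per-campaign cutoff: mean of compounds within control limits plus 3 SD, cut at about 15% in these data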;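 note: 0% = median of all compound wells on the plate and 100% = blocking peptide control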
# DDE Tn7 FP inh – disrupts Tn7 cyclic peptide binding to fibrin D-Dimer-E complex; inhibition, % at 8.3 µM; AID 720508; actives 0.13% (n = 370,000); FP displacement of FITC-Tn7 peptide from fibrin DD(E); 0% = median of compound wells per plate; P02675;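 active = inhibition above the mean of compounds falling within the control limits plus 3 SD of them, cut at about 14% in these data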;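 note: 0% = plate median of compound wells and 100% = 10 µM Aha-Tn7 peptide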
#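 Measure: % inhibition scaled between sample-field median and high-control FP; Test system: human fibrin DD(E); Quantity: 2 µM final DD(E) protein; Doses: one dose, 8.3 µM nominal; Schedule: compound with protein 10 min, then 3 h after probe, room temperature; Detection: fluorescence polarization; Medium: Tris buffer with calcium and detergent, pH 7.8.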
# PLC-beta3 inh – PLC-beta3 (human) inhibition, primary screen. Purified PLC-beta3, fluorogenic substrate, fluorescence. actives 0.18% (n = 370,000). AID 720704. inhibition, % at 12.2 µM. Q01970; in the data active = inhibition above about 11%;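 note: 0% = median of compound wells on plate and 100% = full blocker control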
# KLK7 zymogen act – activates the human kallikrein-7 zymogen. actives 0.9% (n = 370,000). P49862. purified proKLK7, EDANS-DABCYL substrate fluorescence; 100% is mature enzyme control, 0% vehicle. activation, % at 7 µM. AID 652039;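 active = activation above the mean of all tested compounds plus 3 SD, computed per campaign excluding outliers beyond control limits, cut at about 13% in these data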
# PLCg1 inh – inhibitors of human phospholipase C gamma1 | actives 0.84% (n = 370,000) | P19174 | purified PLC-gamma1, fluorogenic substrate, fluorescence | inhibition, % at 12.2 µM | AID 720700; in the data active = inhibition above about 9.5%
# CendR NRP1 mod – NRP-1/CendR interaction modulation; O14786; actives 0.85% (n = 360,000); inhibition, % at 25 µM; FAM-RPARPAR peptide binding to NRP-1, fluorescence polarization;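 active = inhibition or corrected inhibition above about 18%, plus a signal ratio from 0.5 to 1.5, limit read from the data, passing the limit was not always enough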
# Tn6 DDE ctr – counter-screen for inhibitors of Tn6 peptide binding to fibrin DD(E). shares compounds with DDE Tn6 FP inh. actives 2% (n = 680). TRITC-Tn6 fluorescence polarization displacement; 0% = median of compound wells, not DMSO. AID 720621. inhibition, % at 8.3 µM;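 active = inhibition above the mean of test compounds lying between the control limits plus 3 SD of those, cut at about 14% in these data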;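 note: 0% = median of compound wells and 100% = wells with Aha-Tn7 blocking peptide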
# Tn6 DDE conf – DD(E)-Tn6 binding inhibition, FP confirmation; FP displacement of TRITC-Tn6 peptide from DD(E); 0% = per-plate median of test wells; actives 10% (n = 680); shares compounds with DDE Tn6 FP inh; inhibition, % at 8.3 µM;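 active = inhibition above the mean of compounds lying within the control limits plus 3 SD, cut at about 16% in these data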;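 note: 100% = high control wells holding a competing inhibitor peptide at 10 µM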
# Numbers without * were called inactive; i = inactive; nt = no result shown; + = active, no number; ! = not confirmed by another sample.
SMILES,DDE Tn6 FP inh,DDE Tn7 FP inh,PLC-beta3 inh,KLK7 zymogen act,PLCg1 inh,CendR NRP1 mod,Tn6 DDE ctr,Tn6 DDE conf
O=C(Cc1cccs1)Nc1cccc(-c2nc3cc4ccccc4cc3[nH]2)c1,144*,-14,i,-88,i,-4,4,34*
C/C(=C\C(=O)c1cccnc1)Nc1ccc(O)cc1,44*,11,-35,0,-26,-3,6,-2
CNC(=O)c1cc(Oc2ccc(NC(=O)Nc3ccc(Cl)c(C(F)(F)F)c3)cc2)ccn1,34*,-2,0,0,3,7,-1,-2
Cc1ccccc1C(=O)N1CCC(C(=O)Nc2ccc(F)cc2)CC1,15*,1,2,0,3,-5,4,-9
COc1ccccc1N1CCN(/N=C/c2ccc(C(=O)O)cc2)CC1,17*,-6,-3,0,0,12,-3,-8
Cc1cc(C(C)(C)C)cc(S(=O)(=O)NCCc2ccncc2)c1C,21*,0,-3,1,0,-5,-5,-8
O=C(CSc1nnc2ccccn12)Nc1ccc2c(c1)OCO2,2,-5,-4,0,-2,11,nt,nt
COc1cc(NS(=O)(=O)c2ccc(C)cc2)c2ncccc2c1,5,0,-54,-2,-62,-12,nt,nt
CCCCNC(=O)C1(C(=O)c2ccc(OC)cc2)CC(c2ccccc2C(F)(F)F)=NO1 (configuration not stated),-1,12,0,-1,3,nt,nt,nt
Cc1ccccc1C(=O)Nc1ccc(-c2nc3ccc(C(=O)c4ccccc4)cc3[nH]2)cc1,38*,-2,-99,-97,-96,14,14*,22*
CC1COc2c3ccccc3nn21 (configuration not stated),7,8,-3,0,0,-12,nt,nt
C[C@H](O)[C@@H]1CN2CCc3ccc(N4CCOCC4)cc3[C@@H]2C[C@@H]1N(C)C(=O)c1ccccc1F,-12,0,-15,1,-11,nt,nt,nt
CCOC(=O)C1CCCN(c2c(NCCc3ccc(C)cc3)c(=O)c2=O)C1 (configuration not stated),17*,2,-2,0,2,-3,3,-10
COC(=O)[C@H](C)NC(=O)Nc1ccc(S(N)(=O)=O)cc1,5,-2,2,0,2,10,nt,nt
CCOC(=O)c1c(C)nc(C)c(C(=O)OCC)c1-c1ccc(OC)cc1,-1,3,-1,0,3,7,nt,nt
COc1ccc2c(c1)CN1CN(Cc3ccccc3)S(=O)(=O)CC21 (configuration not stated),3,4,-15,0,-11,nt,nt,nt
O=C(/C=C/c1ccc2c(c1)OCO2)NCCCN1CCOCC1,9,4,-31,3,-20,-7,nt,nt
Fc1cccc(Cl)c1CNc1ccc(N2CCCC2)cc1,20*,2,-104,0,-107,6,1,1
O=C1c2ccccc2C(=O)N1c1ccccc1,3,8,3,0,1,2,nt,nt
C=CCN1[C@H](C#N)[C@@H](c2ccc(Br)cc2)[C@H]1CO,5,-9,0,1,-3,nt,nt,nt
O=[N+]([O-])c1ccccc1/C=C/C=Nn1c(-c2ccc(F)cc2)n[nH]c1=S,0,-10,-113,0,5,nt,nt,nt
O=C(O)c1ccc(S(=O)(=O)c2ccc3c(c2)C(=O)N(c2ccc(O)cc2)C3=O)cc1,48*,0,-18,1,-7,3,2,1
Cc1nc2sc(C(=O)NCc3ccc4c(c3)OCO4)c(N)c2c(C)c1Cl,-2,3,-205,-1,-140,nt,nt,nt
Cc1cccc(NS(=O)(=O)c2ccc3[nH]c(=O)cc(C(=O)OC(C)C(=O)Nc4ccc([N+](=O)[O-])cc4)c3c2)c1 (configuration not stated),50*,-4,-11,-4,4,12,8,-3
O=c1[nH]nc(Cc2ccc(Cl)cc2)c2ccccc12,15*,4,1,1,0,-9,0,-3
SMILES,DDE Tn6 FP inh,DDE Tn7 FP inh,PLC-beta3 inh,KLK7 zymogen act,PLCg1 inh,CendR NRP1 mod,Tn6 DDE ctr,Tn6 DDE conf
CC1CN(C(=O)c2ccc(COc3ccccc3Br)o2)CC(C)O1 (configuration not stated),21*,8,2,0,-1,-4,-1,-1
O=C(Nc1ccc2c(c1)OCO2)c1c[nH]c(=O)n(-c2ccc(F)cc2)c1=O,15*,1,-9,0,-5,20*,5,4
CCOC(=O)c1ccc(N2N=C(C)/C(=C/C=C/c3ccco3)C2=O)cc1,5,0,1,0,0,-10,nt,nt
CCOc1ccc(C(=O)Nc2cc(-c3nc4ccccc4[nH]3)ccc2Cl)cc1[N+](=O)[O-],25*,4,4,0,2,-6,-2,-10
O=C(NCC(=O)N1CCN(S(=O)(=O)c2cccc(F)c2)CC1)c1ccc(Br)o1,16*,-2,-1,0,-2,8,14,4
C=CCn1c(=O)c2c(nc3n2CC(C)CN3Cc2ccccc2)n(C)c1=O (configuration not stated),17*,-8,-5,0,1,10,-1,-12
Cc1ccc(Cl)c(OCC(=O)Nc2ccc3c(c2)OCCO3)c1,-5,-5,1,0,4,0,nt,nt
COc1ccccc1NC(=O)/C=C/c1ccc(OC)c(S(=O)(=O)N2CCOCC2)c1,17*,9,-4,0,-4,-4,3,-2
O=C(CN1C(=O)c2cccnc2Oc2ccc(Cl)cc21)N1CCCC1,16*,3,-1,0,-2,-6,1,0
COc1ccc(OC)c(S(=O)(=O)N2CCC(C(=O)NCc3cccs3)CC2)c1,-3,-4,1,0,2,nt,nt,nt
COc1ccc2c(c1)C(=O)CC(c1ccccc1F)O2 (configuration not stated),-2,-2,-267,-2,-232,4,nt,nt
Cc1nn(-c2ccccc2)c2sc(C(=O)NCc3ccc(F)cc3)cc12,32*,4,-3,-1,-5,nt,0,-14
COC(=O)[C@]12C[C@H](CC(=O)N3CCN(C(=O)c4ccco4)CC3)C(=O)N(Cc3cccc4ccccc34)C1=C[C@H](COCc1ccccc1)O[C@@H]2C,-1,6,2,0,5,nt,nt,nt
CCN(CC)CCNc1c2c(c(C#N)c3nc4ccccc4n13)CCCC2,-5,0,-314,11,-231,10,nt,nt

# Screening results: PubChem, several laboratories
